# Reference: ChEMBL document CHEMBL3351590, “8-Methyltryptanthrin-induced differentiation of P19CL6 embryonal carcinoma cells into spontaneously beating cardiomyocyte-like cells” (2014)
# Activity calls are given as the source filed them. The rule behind the calls is not given here.
# Columns and labels:
# [1] = Decrease in Cav3.1 gene expression in C3H/He mouse P19CL6 cells at 1 uM on day 10 by RT-PCR analysis relative to control; type: functional, cell-based
# In short: (§1)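 P19CL6 cells are cultured in α-MEM with 10% FBS, with compound (final DMSO ≤0.1%) renewed every 48 h. Total RNA is taken on day 10 and/or 18 and reverse-transcribed with random primers. Real-time PCR: 95 °C 10 min, then 40 cycles of 95 °C 15 s and 60 °C 1 min. Expression is normalized to G3PDH and given as a ratio to day 0.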
# [2] = test system: P19CL6; assay: Induction of Cav3.1 gene expression in C3H/He mouse P19CL6 cells at 1 uM on day 18 by RT-PCR analysis; type: functional, cell-based; in short: as §1
# [3] = test system: P19CL6; assay: Effect on Cav3.2 gene expression in C3H/He mouse P19CL6 cells at 1 uM by RT-PCR analysis; type: functional, cell-based; in short: as §1
# [4] = test system: P19CL6; assay: Effect on HCN2 gene expression in C3H/He mouse P19CL6 cells at 1 uM by RT-PCR analysis; type: functional, cell-based; in short: as §1
# [5] = test system: P19CL6; assay: Effect on HCN4 gene expression in C3H/He mouse P19CL6 cells at 1 uM by RT-PCR analysis; type: functional, cell-based; in short: as §1
# [6] = test system: P19CL6; assay: Induction of differentiation of C3H/He mouse P19CL6 cells assessed as beating aggregate formation on day 10 by phase contrast microscopic analysis; type: functional, cell-based
# In short: (§2)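 Cells are seeded at 2.0 × 10^4 per 35 mm dish in α-MEM with 10% FBS, penicillin and streptomycin, plus compound (final DMSO ≤0.1%), with medium changed every 48 h. Aggregates and beating aggregates are counted every 2 days by phase-contrast microscopy in five ×100 fields (total 8.8 mm2), up to day 18. Mean ± SEM, n = 7.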
# [7] = test system: P19CL6; assay: Induction of differentiation of C3H/He mouse P19CL6 cells assessed as beating aggregate formation at 0.1 to 1 uM on day 18 by phase contrast microscopic analysis; type: functional, cell-based; in short: as §2
# [8] = Increase in area of beating aggregates in C3H/He mouse P19CL6 cells on day 18 by phase contrast microscopic analysis (reference value: 0.5 +/- 0.3 /mm2); type: functional
# [9] = Induction of GJA1 gene expression in C3H/He mouse P19CL6 cells at 1 uM on day 18 by RT-PCR analysis relative to control; type: functional; in short: as §1
# [10] = Induction of GJA5 gene expression in C3H/He mouse P19CL6 cells at 1 uM on day 10 by RT-PCR analysis relative to control; type: functional; in short: as §1
# [11] = Induction of GJA5 gene expression in C3H/He mouse P19CL6 cells at 1 uM on day 18 by RT-PCR analysis relative to control; type: functional; in short: as §1
# [12] = test system: P19CL6; assay: Effect on GJA4 gene expression in C3H/He mouse P19CL6 cells at 1 uM by RT-PCR analysis; type: functional, cell-based; in short: as §1
# [13] = test system: P19CL6; assay: Effect on GJB1 gene expression in C3H/He mouse P19CL6 cells at 1 uM by RT-PCR analysis; type: functional, cell-based; in short: as §1
# [14] = test system: P19CL6; assay: Effect on GJC1 gene expression in C3H/He mouse P19CL6 cells at 1 uM by RT-PCR analysis; type: functional, cell-based; in short: as §1
# [15] = Induction of differentiation of C3H/He mouse P19CL6 cells assessed as number of aggregates at 1 uM on day 18 by phase contrast microscopic analysis (reference value: 38.2 +/- 8.4/mm2); type: functional; in short: as §2
# [16] = Induction of differentiation of C3H/He mouse P19CL6 cells assessed as number of beating aggregates at 1 uM on day 18 by phase contrast microscopic analysis; type: functional; in short: as §2
# [17] = test system: P19CL6; assay: Induction of differentiation of C3H/He mouse P19CL6 cells assessed as beating aggregate formation at 0.1 to 1 uM using compound dissolved in 0.03% DMSO by phase contrast microscopic analysis; type: functional, cell-based; in short: as §2
# [18] = test system: P19CL6; assay: Induction of differentiation of C3H/He mouse P19CL6 cells assessed as aggregate formation on day 10 by phase contrast microscopic analysis; type: functional, cell-based; in short: as §2
# [19] = test system: P19CL6; assay: Induction of differentiation of C3H/He mouse P19CL6 cells assessed as aggregate formation at 0.1 to 1 uM on day 18 by phase contrast microscopic analysis; type: functional, cell-based; in short: as §2
# [20] = test system: P19CL6; assay: Induction of alpha-MHC gene expression in C3H/He mouse P19CL6 cells at 1 uM by RT-PCR analysis; type: functional, cell-based; conditions: TDE = time-dependent effect
# In short: (§3)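 Cardiac gene qPCR (α-MHC, GATA4, BMP2) in P19CL6 cells kept in α-MEM/10% FBS with agent, medium renewed at 48 h intervals. RNA is harvested on days 10 and 18 and reverse-transcribed with random primers. PCR runs 40 cycles (95 °C 15 s, 60 °C 1 min). Values are normalized to G3PDH, expressed relative to day 0, as mean ± SEM, n = 4.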
# [21] = test system: P19CL6; assay: Induction of GATA4 gene expression in C3H/He mouse P19CL6 cells at 1 uM by RT-PCR analysis; type: functional, cell-based; conditions: TDE = time-dependent effect; in short: as §3
# [22] = test system: P19CL6; assay: Induction of BMP2 gene expression in C3H/He mouse P19CL6 cells at 1 uM by RT-PCR analysis; type: functional, cell-based; conditions: TDE = time-dependent effect; in short: as §3
# [23] = Induction of alpha-MHC gene expression in C3H/He mouse P19CL6 cells at 1 uM measured on day 10 and 18 by RT-PCR analysis relative to control; type: functional; in short: as §3
# [24] = Induction of GATA4 gene expression in C3H/He mouse P19CL6 cells at 1 uM measured on day 10 and 18 by RT-PCR analysis relative to control; type: functional; in short: as §3
# [25] = Induction of BMP2 gene expression in C3H/He mouse P19CL6 cells at 1 uM measured on day 10 and 18 by RT-PCR analysis relative to control; type: functional; in short: as §3
# [26] = Induction of differentiation of C3H/He mouse P19CL6 cells assessed as beating rate of cardiomyocyte-like cells at 1 uM on day 18 (reference value: 45.2 +/- 4.2 bpm); type: functional
# [27] = test system: P19CL6; assay: Induction of Cav1.2 gene expression in C3H/He mouse P19CL6 cells on day 10 and 18 by RT-PCR analysis; type: functional, cell-based; in short: as §1
# [28] = test system: P19CL6; assay: Induction of Cav1.2 gene expression in C3H/He mouse P19CL6 cells at 1 uM by RT-PCR analysis; type: functional, cell-based; conditions: TDE = time-dependent effect; in short: as §1
# [29] = Induction of Cav1.2 gene expression in C3H/He mouse P19CL6 cells at 1 uM on day 10 by RT-PCR analysis relative to control; type: functional; in short: as §1
# [30] = Induction of Cav1.2 gene expression in C3H/He mouse P19CL6 cells at 1 uM on day 18 by RT-PCR analysis relative to control; type: functional; in short: as §1
# [31] = Decrease in Cav1.3 gene expression in C3H/He mouse P19CL6 cells at 1 uM on day 10 and day 18 by RT-PCR analysis; type: functional, cell-based; in short: as §1
# [32] = test system: P19CL6; assay: Induction of Cav1.2 gene expression in C3H/He mouse P19CL6 cells; type: functional, cell-based; in short: as §1
# [33] = test system: P19CL6; assay: Induction of differentiation of C3H/He mouse P19CL6 cells assessed as beating aggregate formation at 0.1 to 1 uM on day 10 by phase contrast microscopic analysis; type: functional, cell-based; in short: as §2
# [34] = test system: P19CL6; assay: Induction of differentiation of C3H/He mouse P19CL6 cells assessed as aggregate formation at 0.1 to 1 uM on day 10 by phase contrast microscopic analysis; type: functional, cell-based; in short: as §2
# [35] = test system: P19CL6; assay: Induction of alpha-MHC gene expression in C3H/He mouse P19CL6 cells at 1 uM measured on day 10 and 18 by RT-PCR analysis; type: functional, cell-based; in short: as §3
# [36] = test system: P19CL6; assay: Induction of GATA4 gene expression in C3H/He mouse P19CL6 cells at 1 uM measured on day 10 and 18 by RT-PCR analysis; type: functional, cell-based; in short: as §3
# [37] = test system: P19CL6; assay: Induction of BMP2 gene expression in C3H/He mouse P19CL6 cells at 1 uM measured on day 10 and 18 by RT-PCR analysis; type: functional, cell-based; in short: as §3
structure (smiles),measurement,setting,value
Cc1ccc2c(c1)C(=O)c1nc3ccccc3c(=O)n1-2,fold change (FC),[1],0.21
same,Activity,[2],Active
same,Activity,[3],inactive
same,Activity,[4],inactive
same,Activity,[5],inactive
same,Activity,[6],Dose-dependent effect
same,Activity,[7],Active
same,Activity,[8],2.7 mm2
same,fold change (FC),[9],1.38
same,fold change (FC),[10],17.44
same,fold change (FC),[11],7.06
same,Activity,[12],inactive
same,Activity,[13],inactive
same,Activity,[14],inactive
same,Activity,[15],47.3 /mm2
same,Activity,[16],33.7 /mm2
same,Activity,[17],Active
same,Activity,[18],Dose-dependent effect
same,Activity,[19],Active
same,Activity,[20],tde
same,Activity,[21],tde
same,Activity,[22],tde
same,fold change (FC),[23],1130.1
same,fold change (FC),[24],30.3
same,fold change (FC),[25],84.4
same,Activity,[26],52.1 bpm
same,Activity,[27],Dose-dependent effect
same,Activity,[28],tde
same,fold change (FC),[29],1.9
same,fold change (FC),[30],3.38
same,inhibition,[31],Active
O=C1c2ccccc2-n2c1nc1ccccc1c2=O,Activity,[32],inactive
same,Activity,[33],inactive
same,Activity,[34],inactive
same,Activity,[35],inactive
same,Activity,[36],inactive
same,Activity,[37],inactive
CCc1ccc2c(c1)C(=O)c1nc3ccccc3c(=O)n1-2,Activity,[32],inactive
same,Activity,[33],inactive
same,Activity,[34],inactive
CCCc1ccc2c(c1)C(=O)c1nc3ccccc3c(=O)n1-2,Activity,[32],inactive
same,Activity,[33],inactive
same,Activity,[34],inactive
